Active and inactive are the calls of the source. The rule behind the calls is not given here.
How the values were obtained:
HL-60 [1] = assay: Effect on human HL60 cells assessed as fold change in SLC8A2 gene expression at 1.085 uM incubated for 6 hrs by microarray-based method; assay type: functional
Summary of the method: (§1)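 HL60 cells were treated in triplicate with 1.085 µM or vehicle for 6 h. Total RNA was extracted with on-column DNase treatment and profiled on expression arrays.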

Tubulin (Homo sapiens) [2] = molecular target: T1, Tubulin (Homo sapiens) (UniProt P68371+Q9H4B7+P0DPH7+P68366+Q13509+Q71U36+P04350+Q3ZCM7+P07437+P68363+Q9BQE3+Q6PEY2+Q13885+Q9BVA1+Q9BUF5); assay: Induction of microtubule network depolymerization in human HeLa cells assessed as formation of abnormal chromosomal segregation at 500 nM incubated for 18 hrs by DAPI staining based fluorescence microscopic method; assay type: cell-based
Summary of the method: (§2)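 HeLa cells (100,000/mL) cultured overnight on glass-bottom dishes, then exposed to 500 nM or 1 μM, or DMSO, for 18 h. Permeabilized (0.5% Triton X-100) and fixed (3.7% formaldehyde). Stained overnight at 4 °C with anti-β-tubulin, then Alexa Fluor 647 secondary for 1 h at room temperature, and DAPI 1 μg/mL for 10 min. Examined by fluorescence microscopy.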

RS4-11 [3] = assay: Antiproliferative activity against human RS4:11 cells incubated for 48 hrs by MTT assay; assay type: functional, cell-based; settings: RS4-11, 48 h
Summary of the method: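 Cells grown in RPMI-1640 with 10% FBS, penicillin/streptomycin, 37 °C, 5% CO2. After 48 h of exposure to a dilution series, MTT was added (0.5 mg/ml final) for 4 h. Formazan was dissolved overnight in acidic SDS (10% SDS, 0.01 mol/L HCl) and absorbance read at 570 and 620 nm. Survival was expressed relative to controls, and EC50 was fitted from dose-response curves.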

RS4-11 [4] = assay: Induction of cell cycle arrest in human RS4:11 cells assessed as effect on S phase at 300 nM incubated for 18 hrs by BrdU/propidium iodide staining based flow cytometric analysis; assay type: functional
Summary of the method: (§3)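 RS4;11 cells treated with 300 nM or DMSO vehicle for 18 h, then pulsed with 10 μM BrdU for 1 h. Harvested cells immunostained for BrdU/PI (cell cycle), γH2AX (DNA damage) and PARP (apoptosis). Multicolor flow cytometry gated G1, sub-G2-like, G2/M and sub-G0/G1 populations.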

HL-60 [5] = assay: Effect on human HL60 cells assessed as fold change in NPIPB8 gene expression at 1.085 uM incubated for 6 hrs by microarray-based method; assay type: functional; summary of the method: as §1
HL-60 [6] = assay: Effect on human HL60 cells assessed as fold change in DSTYK gene expression at 1.085 uM incubated for 6 hrs by microarray-based method; assay type: functional; summary of the method: as §1
HL-60 [7] = assay: Effect on human HL60 cells assessed as fold change in ITPR3 gene expression at 1.085 uM incubated for 6 hrs by microarray-based method; assay type: functional; summary of the method: as §1
HL-60 [8] = assay: Effect on human HL60 cells assessed as fold change in HRH1 gene expression at 1.085 uM incubated for 6 hrs by microarray-based method; assay type: functional; summary of the method: as §1
HL-60 [9] = assay: Effect on human HL60 cells assessed as fold change in ARL17B gene expression at 1.085 uM incubated for 6 hrs by microarray-based method; assay type: functional; summary of the method: as §1
HL-60 [10] = assay: Induction of cell cycle arrest in human HL60 cells assessed as accumulation of cells at sub G0/G1 phase at EC50 incubated for 12 hrs by PI staining based flow cytometric analysis (reference value: 1.67%); assay type: functional
HL-60 [11] = assay: Effect on human HL60 cells assessed as fold change in SGOL1 gene expression at 1.085 uM incubated for 6 hrs by microarray-based method; assay type: functional; summary of the method: as §1
HL-60 [12] = assay: Effect on human HL60 cells assessed as fold change in TRPM2 gene expression at 1.085 uM incubated for 6 hrs by microarray-based method; assay type: functional
HL-60 [13] = assay: Induction of differentiation in human HL60 cells assessed as increase in CD11b positive cells at EC50 to EC90 incubated for 24 hrs by 7-AAD staining-based flow cytometric analysis; assay type: functional, cell-based
Summary of the method: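 Vitamin D3 at 100 nM and ATRA at 2 μM served as positive controls. Stained with APC anti-CD11b and PE anti-CD14 for 30 min at 4 °C, then 7-AAD.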

Tubulin (Homo sapiens) [14] = molecular target: T1, Tubulin (Homo sapiens); assay: Inhibition of tubulin polymerization in human RS4:11 cells at 300 nM by Western blot analysis; assay type: cell-based; settings: TDE = time-dependent effect
Summary of the method: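 Leukemia cells (RS4;11, CEM, HL60) treated with 300 nM for 0, 15, 30, 60 and 360 min. Western blotting for β-tubulin and p53, with lamin B1 as loading control and chemiluminescent detection.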

HL-60 [15] = assay: Effect on human HL60 cells assessed as fold change in GDAP1 gene expression at 1.085 uM incubated for 6 hrs by microarray-based method; assay type: functional; summary of the method: as §1
HL-60 [16] = assay: Effect on human HL60 cells assessed as fold change in PHF20L1 gene expression at 1.085 uM incubated for 6 hrs by microarray-based method; assay type: functional; summary of the method: as §1
HL-60 [17] = assay: Effect on human HL60 cells assessed as fold change in CEP44 gene expression at 1.085 uM incubated for 6 hrs by microarray-based method; assay type: functional; summary of the method: as §1
RS4-11 [18] = assay: Antitumor activity against human RS4:11 cells xenografted in NOD/SCID mouse assessed as increase in survival at 10 mg/kg, ip administrated 5 times per week; assay type: functional, organism-based
Summary of the method: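 Ten million RS4;11 cells were injected into the tail vein of unconditioned NOD/SCID mice. Engraftment was tracked by flow cytometry of human versus mouse CD45 in ficoll-isolated blood. When human CD45+ cells reached ≥1.5% in half of the mice, animals were randomized (n=5 per group) to vehicle (1% PVP, 4% DMSO, 95% PBS) or 10 mg/kg ip, 5x per week until death. Groups were compared by Kaplan-Meier curves and log-rank test.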

RS4-11 [19] = assay: Induction of cell cycle arrest in human RS4:11 cells assessed as decrease in accumulation at G1 phase at 300 nM incubated for 18 hrs by BrdU/propidium iodide staining based flow cytometric analysis; assay type: functional; summary of the method: as §3
HL-60 [20] = assay: Effect on human HL60 cells assessed as fold change in PNMT gene expression at 1.085 uM incubated for 6 hrs by microarray-based method; assay type: functional; summary of the method: as §1
HL-60 [21] = assay: Effect on human HL60 cells assessed as fold change in TAS1R1 gene expression at 1.085 uM incubated for 6 hrs by microarray-based method; assay type: functional; summary of the method: as §1
HL-60 [22] = assay: Effect on human HL60 cells assessed as fold change in C7orf43 gene expression at 1.085 uM incubated for 6 hrs by microarray-based method; assay type: functional; summary of the method: as §1
HL-60 [23] = assay: Induction of cell cycle arrest in human HL60 cells assessed as accumulation of cells at G2/M phase at EC50 incubated for 18 hrs by PI staining based flow cytometric analysis (reference value: 23.0%); assay type: functional
HL-60 [24] = assay: Induction of cell cycle arrest in human HL60 cells assessed as accumulation of cells at S phase at EC50 incubated for 18 hrs by PI staining based flow cytometric analysis (reference value: 19.0%); assay type: functional
Tubulin (Homo sapiens) [25] = molecular target: T1, Tubulin (Homo sapiens); assay: Induction of microtubule network depolymerization in human HeLa cells assessed as formation of condensed chromosomes at 500 nM incubated for 18 hrs by DAPI staining based fluorescence microscopic method; assay type: cell-based; summary of the method: as §2
HL-60 [26] = assay: Induction of cell cycle arrest in human HL60 cells assessed as accumulation of cells at sub G0/G1 phase at EC50 incubated for 18 hrs by PI staining based flow cytometric analysis (reference value: 1.67%); assay type: functional

Activity (Tubulin (Homo sapiens) [2]): Active | EC50 (RS4-11 [3]): 300 nM | inhibition (Tubulin (Homo sapiens) [14]): Tde | Activity (Tubulin (Homo sapiens) [25]): Active
SMILES: COC(=O)c1[nH]c2cc(OC)ccc2c1-c1ccc(C(F)(F)F)cc1
fold change (FC) (HL-60 [1]): -1.53 | Activity (RS4-11 [4]): inactive | fold change (FC) (HL-60 [5]): 1.5 | fold change (FC) (HL-60 [6]): 1.61 | fold change (FC) (HL-60 [7]): 1.57 | fold change (FC) (HL-60 [8]): 1.51 | fold change (FC) (HL-60 [9]): -1.5 | Activity (HL-60 [10]): 12.1% | fold change (FC) (HL-60 [11]): 1.52 | fold change (FC) (HL-60 [12]): 2.21 | Activity (HL-60 [13]): Active | fold change (FC) (HL-60 [15]): -1.61 | fold change (FC) (HL-60 [16]): 1.56 | fold change (FC) (HL-60 [17]): 1.76 | Activity (RS4-11 [18]): Active | Activity (RS4-11 [19]): Active | fold change (FC) (HL-60 [20]): -1.53 | fold change (FC) (HL-60 [21]): -1.51 | fold change (FC) (HL-60 [22]): -1.72 | Activity (HL-60 [23]): 56.3% | Activity (HL-60 [24]): 8.92% | Activity (HL-60 [26]): 24.1%

— ChEMBL document CHEMBL4359879, “Synthesis and evaluation of 2-carboxy indole derivatives as potent and selective anti-leukemic agents” (Eur J Med Chem, 2019)
